In ChEMBL document CHEMBL1159127 (Bioorg Med Chem, 2010):
≈ marks a conversion by molar mass, not a printed value.

Assays:
[1] = Aqueous solubility in phosphate buffer at pH 7.4; format: physicochemical
Method in brief: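 Thermodynamic solubility by the Avdeef–Testa approach. About 1 mg of ground compound went into 1.0 mL of 1/15 M phosphate buffer (pH 7.4) […], shaken 48 h at 25 °C, then filtered (0.22 µm). Filtrate was diluted in DMF and quantified by reversed-phase HPLC-UV (263–288 nm) against a calibration curve.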

[2] = Thermodynamic aqueous solubility in equal volume of ethyl alcohol and 1/15M phosphate buffer at pH 7.4; format: physicochemical; conditions: 1:1 (v/v) ethyl alcohol / 1/15 M phosphate buffer
Method in brief: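 About 1 mg solid ground in agate mortar, suspended in 1.0 mL of a 1:1 mix of 1/15 M phosphate buffer (pH 7.4) and EtOH, shaken 48 h at 25 °C. Filtered (0.22 µm), filtrate diluted in DMF, quantified by reversed-phase C18 HPLC with UV at 263–288 nm against a calibration curve, corrected for dilution.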

[3] = target: T1, Aryl hydrocarbon receptor (Homo sapiens, UniProt P35869); assay: Agonist activity at aryl hydrocarbon receptor in human MCF7 cells after 24 hrs CYP1A1-dependent EROD assay; format: functional, cell-based
T1 sequence (P35869 whole entry): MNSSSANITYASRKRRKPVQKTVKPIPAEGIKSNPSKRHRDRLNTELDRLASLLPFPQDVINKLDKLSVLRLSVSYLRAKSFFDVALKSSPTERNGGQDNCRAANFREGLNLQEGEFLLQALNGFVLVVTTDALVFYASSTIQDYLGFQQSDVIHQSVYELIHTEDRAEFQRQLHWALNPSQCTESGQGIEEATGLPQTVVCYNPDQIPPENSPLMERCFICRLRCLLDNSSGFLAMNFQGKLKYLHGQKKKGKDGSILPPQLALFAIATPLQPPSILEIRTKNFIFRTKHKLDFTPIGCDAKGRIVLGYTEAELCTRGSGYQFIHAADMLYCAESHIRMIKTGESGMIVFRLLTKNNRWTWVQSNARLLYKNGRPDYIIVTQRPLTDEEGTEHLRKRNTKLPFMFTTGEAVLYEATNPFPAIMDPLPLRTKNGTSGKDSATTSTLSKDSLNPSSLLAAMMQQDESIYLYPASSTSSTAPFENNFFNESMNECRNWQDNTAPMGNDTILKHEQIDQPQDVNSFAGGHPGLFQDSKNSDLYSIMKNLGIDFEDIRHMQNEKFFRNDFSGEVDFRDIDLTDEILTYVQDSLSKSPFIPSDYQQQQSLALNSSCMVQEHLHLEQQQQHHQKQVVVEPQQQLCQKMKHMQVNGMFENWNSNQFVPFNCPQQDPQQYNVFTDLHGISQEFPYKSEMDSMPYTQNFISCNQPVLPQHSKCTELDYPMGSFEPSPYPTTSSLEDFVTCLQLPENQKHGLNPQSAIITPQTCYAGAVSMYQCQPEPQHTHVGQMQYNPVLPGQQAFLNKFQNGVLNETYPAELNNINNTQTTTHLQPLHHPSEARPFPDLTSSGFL
Method in brief: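 MCF-7 cells in high-glucose D-MEM with 10% FBS, plated at 5×10^5 cells/mL, settled 4.5 h at 37 °C, then exposed to compound (3% DMSO in added portion) for 24 h. Washed cells were given ethoxyresorufin, dicoumarol and NADPH in PBS for 150 min at 37 °C. Triplicate; EC50 derived.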

MCF7 = assay: Toxicity in human MCF7 cells assessed as effect on cell viability after 24 hrs; format: cell-based; conditions: mcf7, 24 h
Method in brief: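 Same MCF-7 plating and 24 h compound exposure as the EROD assay. Medium was then removed, cells were detached with 0.25% trypsin/EDTA and counted.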

[4] = phosphate buffer, read-out: solubility

SMILES	solubility [1, 4]	solubility ([1]; buffer)	solubility thermodynamic [2]	EC50 [3]	Activity (MCF7)
O=C(NC[C@H](NS(=O)(=O)c1ccccc1)C(=O)O)c1ccc(N2CCC(NC3=NCCCN3)CC2)cc1	< 0.1 µg/mL				
O=C(NC[C@H](NS(=O)(=O)c1ccccc1)C(=O)O)c1ccc(N2CCC[C@H](N=C3NCCCN3)C2)cc1		3.5 µg/mL (≈ 6.62 µM)			
O=c1cc(-c2ccccn2)oc2ccc3ccccc3c12			299 µg/mL (≈ 1090 µM)	450 nM	Non-toxic
O=c1cc(-c2c(F)cccc2F)oc2ccc3ccccc3c12			248 µg/mL (≈ 804 µM)	200 nM	Non-toxic
Cc1ccccc1-c1cc(=O)c2c(ccc3ccccc32)o1			262 µg/mL (≈ 915 µM)	> 10000 nM	Non-toxic
O=c1cc(-c2ccccc2)oc2ccc3ccccc3c12 [BETA-NAPHTHOFLAVONE]	< 0.15 µg/mL		84.6 µg/mL (≈ 311 µM)		Non-toxic

Further lines, with some results ahead:

solubility [1, 4]	solubility ([1]; buffer)	solubility thermodynamic [2]	EC50 [3]	SMILES	Activity (MCF7)
	0.6 µg/mL (≈ 1.1 µM)			O=C(NC[C@H](NS(=O)(=O)c1ccccc1)C(=O)O)c1ccc(N2CCC(NC3=NCCCN3)CC2)c(F)c1	
		1270 µg/mL (≈ 4230 µM)	> 10000 nM	Cc1cccc(C)c1-c1cc(=O)c2c(ccc3ccccc32)o1	Non-toxic
		153 µg/mL (≈ 527 µM)	330 nM	O=c1cc(-c2ccccc2F)oc2ccc3ccccc3c12	Non-toxic
		45.8 µg/mL (≈ 151 µM)	270 nM	COc1ccccc1-c1cc(=O)c2c(ccc3ccccc32)o1	Non-toxic
